Measured values as given in ChEMBL document CHEMBL2202989, “New adamantane phenylalkylamines with σ-receptor binding affinity and anticancer activity, associated with putative antagonism of neuropathic pain” (J Med Chem, 2012).
Active and inactive are the calls of the source. The rule behind the calls is not given here.

Assays:
[1] = tested on: PC-3; assay: Cell cycle arrest in human PC3 cells assessed as accumulation at >G2/M phase at 15 uM after 24 hrs using propidium iodide staining by FACS analysis (reference value: 6 %); format: functional
[2] = tested on: IGROV-1; assay: Cell cycle arrest in human IGROV1 cells assessed as accumulation at S phase at 5 uM after 24 hrs using propidium iodide staining by FACS analysis (reference value: 29 %); format: functional
[3] = tested on: BXPC-3; assay: Induction of apoptosis in human BxPC3 cells assessed as healthy cells at 5 uM using annexin V/7-AAD by FACS analysis (reference value: 79 %); format: functional
[4] = tested on: IGROV-1; assay: Induction of apoptosis in human IGROV1 cells assessed as early apoptosis at 5 uM using annexin V/7-AAD by FACS analysis (reference value: 9 %); format: functional
[5] = tested on: PC-3; assay: Cell cycle arrest in human PC3 cells assessed as accumulation at G2 phase at 50 uM after 24 hrs using propidium iodide staining by FACS analysis (reference value: 12 %); format: functional
[6] = tested on: PC-3; assay: Induction of apoptosis in human PC3 cells assessed as early apoptosis at 0.5 uM using annexin V/7-AAD by FACS analysis (reference value: 5 %); format: functional
[7] = tested on: IGROV-1; assay: Cell cycle arrest in human IGROV1 cells assessed as accumulation at G2 phase at 50 uM after 24 hrs using propidium iodide staining by FACS analysis (reference value: 19 %); format: functional
[8] = tested on: BXPC-3; assay: Induction of apoptosis in human BxPC3 cells assessed as late apoptosis at 5 uM using annexin V/7-AAD by FACS analysis (reference value: 9 %); format: functional
[9] = tested on: IGROV-1; assay: Cell cycle arrest in human IGROV1 cells assessed as accumulation at G2 phase at 0.5 uM after 24 hrs using propidium iodide staining by FACS analysis (reference value: 19 %); format: functional
In short: (§1)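 Cells were plated 24 h before treatment and exposed for 24 h at final 0.5, 5, 15 and 50 μM in 0.5% DMSO, against vehicle-treated controls. Cells were then trypsinised and fixed in cold ethanol for 3 h at 4 °C. They were stained in a mix of RNase (200 μg/mL) and PI (1 mg/mL) for 45 min at room temperature in the dark. Flow cytometry used 488 nm excitation and 10 000 gated cells. Phase percentages were assigned from DNA content.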

[10] = tested on: PC-3; assay: Induction of apoptosis in human PC3 cells assessed as early apoptosis at 5 uM using annexin V/7-AAD by FACS analysis (reference value: 5 %); format: functional
In short: (§2)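 Cells plated 24 h before treatment, then exposed 24 h to 0.5, 5, 15 or 50 μM compound (final DMSO 0.5%); vehicle controls included. Cells scraped and stained with annexin V-FITC and 7-AAD for 15 min on ice in the dark. Flow cytometry with 488 nm excitation, 10,000 gated cells. Early apoptosis was annexin V+/7-AAD−, late was annexin V+/7-AAD+.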

[11] = tested on: PC-3; assay: Induction of apoptosis in human PC3 cells assessed as late apoptosis at 15 uM using annexin V/7-AAD by FACS analysis (reference value: 3 %); format: functional; in short: as §2
[12] = tested on: Mus musculus; assay: Analgesic activity in CD1 mouse neuropathic pain model assessed as reduction in paw licking time at 100 mg/kg, po administered 1 hr prior to formalin challenge in presence of paclitaxel; format: functional, organism-based; design: dose 100 mg/kg
In short: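 CD1 male mice (34−40 g), free access to food and water, were given paclitaxel 6 mg/kg ip once in saline on day 0. On day 14 the test compound was given orally 1 h before formalin was injected into the hind paw. Time spent licking and biting the injected paw and leg was recorded at 0−5 and 35−40 min after formalin.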

[13] = tested on: BXPC-3; assay: Cell cycle arrest in human BxPC3 cells assessed as accumulation at S phase at 50 uM after 24 hrs using propidium iodide staining by FACS analysis (reference value: 33 %); format: functional; in short: as §1
[14] = tested on: IGROV-1; assay: Cell cycle arrest in human IGROV1 cells assessed as accumulation at G1 phase at 0.5 uM after 24 hrs using propidium iodide staining by FACS analysis (reference value: 27 %); format: functional; in short: as §1
[15] = tested on: HL-60(TB); assay: Growth inhibition of human HL-60(TB) cells after 48 hrs by SRB assay; format: functional; details: HL-60, 48 h
In short: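 Cells kept in RPMI 1640 with 5% FCS at 37 °C, 5% CO2, and seeded 24 h before dosing. Compound given from DMSO at 10-fold dilutions, 100 to 0.01 μM, for 48 h. Cells fixed with TCA, stained with SRB, absorbance read at 540 nm. GI50 taken from a time-zero plate.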

[16] = tested on: BXPC-3; assay: Induction of apoptosis in human BxPC3 cells assessed as total apoptotic death at 0.5 uM using annexin V/7-AAD by FACS analysis (reference value: 18 %); format: functional; in short: as §2
[17] = tested on: PC-3; assay: Cell cycle arrest in human PC3 cells assessed as accumulation at G1 phase at 5 uM after 24 hrs using propidium iodide staining by FACS analysis (reference value: 36 %); format: functional
[18] = tested on: PC-3; assay: Induction of apoptosis in human PC3 cells assessed as cleaved caspase3 containing cells at 0.5 uM by antibody-based FACS analysis (reference value: 3.2 %); format: functional
[19] = tested on: DU-145; assay: Antitumor activity against human DU145 cells xenografted in SCID mouse assessed as tumor growth inhibition at 55 mg/kg, ip administered 5 consecutive days in a week for two cycles measured after 2 cycles relative to control; format: functional; details: DU-145, ip, route intraperitoneal, read-out: TGI
In short: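 DU145 xenografts were grown in SCID mice from 10^6-cell inocula, with at least 30 animals in total. Treatment started ip at a mean tumor volume of about 100 mm3. The test agent was given in 5% Tween 80; paclitaxel was dissolved in Cremophor and diluted in saline. Caliper volumes were taken twice weekly and %ΔT/ΔC calculated; two-tailed t test.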

[20] = tested on: IGROV-1; assay: Cell cycle arrest in human IGROV1 cells assessed as accumulation at >G2/M phase at 50 uM after 24 hrs using propidium iodide staining by FACS analysis (reference value: 21 %); format: functional; in short: as §1
[21] = tested on: PC-3; assay: Induction of apoptosis in human PC3 cells assessed as cleaved caspase3 containing cells at 5 uM by antibody-based FACS analysis (reference value: 3.2 %); format: functional
[22] = tested on: BXPC-3; assay: Induction of apoptosis in human BxPC3 cells assessed as late apoptosis at 0.5 uM using annexin V/7-AAD by FACS analysis (reference value: 9 %); format: functional
[23] = tested on: PC-3; assay: Cell cycle arrest in human PC3 cells assessed as accumulation at >G2/M phase at 50 uM after 24 hrs using propidium iodide staining by FACS analysis (reference value: 6 %); format: functional
[24] = tested on: IGROV-1; assay: Induction of apoptosis in human IGROV1 cells assessed as healthy cells at 50 uM using annexin V/7-AAD by FACS analysis (reference value: 86 %); format: functional
[25] = tested on: PC-3; assay: Antitumor activity against human PC3 cells xenografted in SCID mouse assessed as bone metastasis at 55 mg/kg, ip administered 5 consecutive days in a week for two cycles measured after 2 cycles relative to control; format: functional; details: route intraperitoneal
In short: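 PC3 xenografts were grown in SCID mice (10^6 cells per inoculum), 14 mice (28 tumors) per group, dosed ip from about 100 mm3. The test agent was given in 5% Tween 80; paclitaxel was given in Cremophor diluted in saline, with a vehicle of 1:1 ethanol/Cremophor diluted 1:3 in saline. Volume and %ΔT/ΔC were derived from caliper readings twice weekly. Occurrence of primary tumors and of axillary and bone metastases was scored (n = 7). Two-tailed t test.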

SMILES: CN1CCN(CCCc2ccc(C(c3ccccc3)C34CC5CC(CC(C5)C3)C4)cc2)CC1 (configuration not stated)
- Activity [1]: 7%
- Activity [2]: 27%
- Activity [3]: 77%
- Activity [4]: 10%
- Activity [5]: 11%
- Activity [6]: 3%
- Activity [7]: 10%
- Activity [8]: 10%
- Activity [9]: 23%
- Activity [10]: 5%
- Activity [11]: 7%
- Activity [12]: Active
- Activity [13]: 33%
- Activity [14]: 25%
- GI50 [15]: 4.02 nM
- TGI [15]: 7.88 nM
- CC50 ([15]; read-out: LC50 (the source's name)): 100 nM
- Activity [16]: 17%
- Activity [17]: 36%
- Activity [18]: 1.7%
- inhibition in vivo at 55 mg/kg [19]: 71.4%
- Activity [20]: 15%
- Activity [21]: 2%
- Activity [22]: 7%
- Activity [23]: 17%
- Activity [24]: 26%
- Activity [25]: 43%
